Screens from PubChem.
A selection: hits, their analogues and other compounds. The true share with any hit is near 0.9%.
S1P4 agonist – agonists of human S1P4 receptor; O95977; S1P4-expressing cell line, agonist reporter assay; activation, % at 4.98 µM; actives 0.35% (n = 220,000); AID 1509; in the data active = activation above about 11%;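 note: 0% = DMSO vehicle and 100% = reference agonist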
S1P3 antagonist – antagonists of human S1P3 receptor; CHO S1P3 NFAT-BLA reporter, FRET fluorescence, antagonist mode; actives 0.27% (n = 170,000); Q99500; inhibition, % at 4.98 µM;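 active = inhibition above the plate cutoff, the mean inhibition of test wells on that plate plus 3 SD, cut at about 28% in these data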;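 note: cells challenged with S1P at its EC80 of 0.8 µM; blue over green emission ratio from cleaved BLA substrate after 4 h stimulation; 0% = S1P-stimulated wells and 100% = unstimulated DMSO-only wells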
Target sequence (Q99500 whole entry, looked up): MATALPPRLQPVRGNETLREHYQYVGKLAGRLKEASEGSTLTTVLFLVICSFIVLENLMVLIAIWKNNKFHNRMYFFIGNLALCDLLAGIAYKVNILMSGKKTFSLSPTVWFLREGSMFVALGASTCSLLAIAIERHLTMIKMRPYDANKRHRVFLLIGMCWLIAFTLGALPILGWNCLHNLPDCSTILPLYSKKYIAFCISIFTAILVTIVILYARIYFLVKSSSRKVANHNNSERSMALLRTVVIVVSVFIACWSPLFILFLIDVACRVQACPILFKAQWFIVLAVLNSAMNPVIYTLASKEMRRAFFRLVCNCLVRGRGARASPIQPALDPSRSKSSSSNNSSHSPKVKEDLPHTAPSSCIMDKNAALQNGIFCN
Mdm2 ligase inh – blocks human Mdm2 ubiquitin ligase activity. Q00987. cell-based MDM2 ubiquitination luciferase reporter, 2 h; 0 = plate control, 100 = twice control, blank-subtracted. signal enhancement, % at 5 µM. actives 0.11% (n = 210,000);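 active = signal enhancement of 30% or more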;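 note: luminescence tracks abundance of the self-degrading MDM2-luciferase fusion protein; higher signal means inhibition of MDM2 E3 ligase activity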
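Assay system: stable mammalian line carrying autodegrading MDM2–luciferase fusion reporter; Input: 2000 cells in each well; Compound dosing: single-point 5 µM; Schedule: 2 h compound exposure at 37 °C; Signal: SteadyLite luciferase luminescence after 15 min room-temperature reagent incubation; Evaluation: % luminescence enhancement versus blank-corrected plate control mean; Benchmarks: plate controls and plate blanks.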
Calb biofilm kill – mixtures killing C. albicans biofilm; inhibition, % at 7.6 µM; C. albicans biofilm persisters + clotrimazole, fluorescence viability; primary screen in compound mixtures of four per well; actives 0.02% (n = 120,000);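 active = inhibition above 30.3% in the primary screen of four-compound pools, then above 30% when the compound was retested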;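 note: compounds exposed to preformed 24 h biofilms for 48 h; 0% = untreated biofilm control and 100% = clotrimazole plus chlorhexidine kill blank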
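Assay system: C. albicans biofilms / Medium: RPMI/MOPS medium, pH 7.0 / Schedule: biofilm formation 24 h, compound exposure 48 h, 37 °C / Measured by: Alamar Blue fluorescence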
S1P4 antag – human S1P4 receptor antagonism. O95977. S1P4-expressing cells, antagonist mode, reporter read-out. inhibition, % at 4.98 µM. actives 0.26% (n = 220,000); in the data active = inhibition above about 29%;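 note: 0% = wells stimulated with agonist and 100% = vehicle wells without agonist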
S1P4 ag conf – confirmation of human S1P4 receptor agonists; shares compounds with S1P4 agonist; S1P4 agonist cell-based reporter assay; AID 1523; activation, % at 4.98 µM; actives 7% (n = 740); in the data active = activation above about 12%;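 note: 0% = vehicle and 100% = full reference agonist response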
S1P1 ag – counter-screen for S1P4 agonists: agonists of human S1P1; actives 4% (n = 740); activation, % at 4.98 µM; AID 1563; S1P1 agonist cell-based assay, activation; shares compounds with S1P4 agonist; in the data active = activation above about 21%;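 note: 0% = vehicle wells and 100% = reference agonist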
* marks the source's active call; other numbers are inactive results.

For COc1cc(CNCCO)cc(Br)c1OCc1ccccc1Cl the results were S1P4 agonist 9.5, Mdm2 ligase inh -12.2 and S1P4 antag 13.5.
Screening O=C(O)c1sc2cccc(Cl)c2c1Cl returned S1P4 agonist 1.3, S1P3 antagonist -4.9, Mdm2 ligase inh -7.1, Calb biofilm kill 13.5 and S1P4 antag -15.0.
`C=CCN1C(=O)/C(=c2\sc3nc(=O)c(Cc4ccccc4)nn3c2=O)c2ccccc21` gave S1P4 agonist 27.3*, S1P3 antagonist -4.1, Mdm2 ligase inh 8.9, Calb biofilm kill 17.8, S1P4 antag -6.7, S1P4 ag conf -1.4 and S1P1 ag 0.8.
`O=C(c1ccco1)N1CCN(S(=O)(=O)Cc2ccccc2Cl)CC1` gave S1P4 agonist 1.9, S1P3 antagonist 9.1, Calb biofilm kill 15.2 and S1P4 antag -10.7.
O=C1CSC(=S)N1/N=C/c1cccnc1 was read as S1P4 agonist -1.7, S1P3 antagonist -1.4, Mdm2 ligase inh -4.5, Calb biofilm kill 16.0 and S1P4 antag -11.0.
Screening COc1ccc(NC(=O)CSc2nc(N)c3cc4c(nc3n2)CCCC4)cc1 returned S1P4 agonist 11.0*, S1P3 antagonist -4.3, Mdm2 ligase inh -16.5, Calb biofilm kill 21.5, S1P4 antag -20.8, S1P4 ag conf -1.9 and S1P1 ag -6.2.
`Cc1ccc(Oc2nc3c(C)cccn3c(=O)c2/C=C(\C#N)C(N)=O)cc1` gave S1P4 agonist 19.6*, S1P3 antagonist 2.0, Mdm2 ligase inh -4.3, Calb biofilm kill 19.2, S1P4 antag -5.6, S1P4 ag conf -1.4 and S1P1 ag -8.0.
For CCOC(=O)C/C(C)=N/NC(=O)COc1ccccc1C the results were S1P4 agonist 88.9*, S1P3 antagonist -32.0, Mdm2 ligase inh -19.6, Calb biofilm kill 23.9, S1P4 antag -16.7, S1P4 ag conf -1.2 and S1P1 ag -1.6.
C#CC(CC)(CC)NC(=O)NC1CCCCC1 was read as S1P4 agonist -1.9, S1P3 antagonist -6.2, Mdm2 ligase inh -5.6, Calb biofilm kill 10.0 and S1P4 antag -6.0.
Screening Cc1cc(=O)[nH]c(N/N=C/c2c(O)n(-c3ccccc3)c(=O)c3ccccc23)n1 returned S1P4 agonist 29.2*, S1P3 antagonist 10.2, Mdm2 ligase inh -1.5, Calb biofilm kill 13.9, S1P4 antag -0.4, S1P4 ag conf -1.1 and S1P1 ag -4.1.
For O=C(CNC(=S)N(Cc1ccccc1)Cc1ccccc1F)NCc1ccc(Cl)cc1 the results were S1P4 agonist 0.3, S1P3 antagonist 5.4, Mdm2 ligase inh -3.3, Calb biofilm kill -5.1 and S1P4 antag 18.4.
CCOC(=O)c1cc2ccc(OC(=O)c3ccco3)cc2oc1=O was read as S1P4 agonist 148.6*, S1P3 antagonist -143.9, Mdm2 ligase inh -2.7, S1P4 antag -155.5, S1P4 ag conf 83.8* and S1P1 ag 95.6*.
`O=[N+]([O-])c1ccccc1N/N=C\c1ccccc1Cl` gave S1P4 agonist -1.0, Mdm2 ligase inh -33.6 and S1P4 antag -35.6.
`c1ccc(CC2CCCNC2)cc1` (centres undefined) gave S1P4 agonist 49.4*, S1P3 antagonist -5.1, Mdm2 ligase inh -6.6, Calb biofilm kill -3.7, S1P4 antag -4.1, S1P4 ag conf 0.6 and S1P1 ag 8.9.
For COc1ccc(-c2nnn(CC(=O)N(CCCN3CCOCC3)C(C(=O)NC3CCCC3)c3ccco3)n2)cc1 (centres undefined) the results were S1P4 agonist 14.5*, S1P3 antagonist -1.2, Mdm2 ligase inh 7.4, Calb biofilm kill 23.9, S1P4 antag -22.8, S1P4 ag conf -2.5 and S1P1 ag -9.2.
For O=C(NCCCn1ccnc1)/C(=C\c1cccnc1)NC(=O)c1ccccc1F the results were S1P4 agonist -1.8, S1P3 antagonist -21.1, Mdm2 ligase inh -14.2, Calb biofilm kill 4.8 and S1P4 antag 5.8.
Cc1ccccc1OCC(=O)N/N=C/c1ccncc1 was read as S1P4 agonist 2.6, S1P3 antagonist -8.4, Mdm2 ligase inh 4.9, Calb biofilm kill 10.4 and S1P4 antag -3.5.
